In ChEMBL document CHEMBL1649387, “Synthesis and evaluation of quinonoid compounds against tumor cell lines” (Eur J Med Chem, 2011):
pIC50: −log10 of the molar value. The source made the active and inactive calls. No cut-off for these calls is given here.

Assays:
HCT-8 [1] = assay: Induction of apoptosis in human HCT8 cells assessed as cell viability at 5 uM after 24 hrs by trypan blue exclusion assay in presence of […]; format: functional, cell-based
Method in brief: (§1)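 Cells incubated 24 h, with or without 24 h pretreatment with 5 mM NAC. Viability determined by trypan blue dye exclusion.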

HL-60 [2] = assay: Genotoxicity in human HL60 cells assessed as DNA strand breaks at 5 uM after 24 hrs by comet assay; format: functional, cell-based
Method in brief: (§2)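 Cells treated 24 h, with or without 24 h pretreatment with 5 mM NAC. Cells embedded in 0.75% low-melt agarose and lysed (pH 10.0, 4 °C, ≥1 h). DNA unwound 20 min in 300 mM NaOH/1 mM EDTA (pH >13), then electrophoresed 20 min at 0.86 V/cm and stained with ethidium bromide. 100 cells scored visually into classes 0–4 to give damage index.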

HCT-8 [3] = assay: Induction of apoptosis in human HCT8 cells assessed as cell viability at 5 uM after 24 hrs by trypan blue exclusion assay; format: functional, cell-based; method in brief: as §1
SF-295 [4] = assay: Genotoxicity in human SF295 cells assessed as DNA strand breaks at 5 uM after 24 hrs by comet assay in presence of […]; format: functional, cell-based; method in brief: as §2
HL-60 [5] = assay: Induction of lipid peroxidation in human HL60 cells assessed as increase in TBARS formation at 5 uM after 24 hrs in presence of […]; format: functional, cell-based
Method in brief: (§3)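 Cells treated 24 h, with or without 24 h pretreatment with 5 mM NAC. Cells lysed with Tris-HCl (15 mM, 1 h) and heated with TCA/HCl/thiobarbituric acid for 15 min at 100 °C, then centrifuged. TBARS read at 532 nm against hydrolyzed 1,1,3,3-tetramethoxypropane standard and normalized to protein.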

MDA-MB-435 [6] = assay: Induction of lipid peroxidation in human MDA-MB-435 cells assessed as increase in TBARS formation at 5 uM after 24 hrs; format: functional, cell-based; method in brief: as §3
PBMC = assay: Cytotoxicity against human PBMC cells after 72 hrs by Alamar Blue assay; format: cell-based
SF-295 [7] = assay: Induction of lipid peroxidation in human SF295 cells assessed as increase in TBARS formation at 5 uM after 24 hrs in presence of […]; format: functional, cell-based; method in brief: as §3
MDA-MB-435 [8] = assay: Induction of apoptosis in human MDA-MB-435 cells assessed as cell viability at 5 uM after 24 hrs by trypan blue exclusion assay in presence of […]; format: functional, cell-based; method in brief: as §1
SF-295 [9] = assay: Induction of apoptosis in human SF295 cells assessed as cell viability at 5 uM after 24 hrs by trypan blue exclusion assay; format: functional, cell-based; method in brief: as §1
SF-295 [10] = assay: Induction of apoptosis in human SF295 cells assessed as cell viability at 5 uM after 24 hrs by trypan blue exclusion assay in presence of […]; format: functional, cell-based; method in brief: as §1
SF-295 [11] = assay: Genotoxicity in human SF295 cells assessed as DNA strand breaks at 5 uM after 24 hrs by comet assay; format: functional, cell-based; method in brief: as §2
HL-60 [12] = assay: Induction of apoptosis in human HL60 cells assessed as cell viability at 5 uM after 24 hrs by trypan blue exclusion assay in presence of […]; format: functional, cell-based; method in brief: as §1
HCT-8 [13] = assay: Genotoxicity in human HCT8 cells assessed as DNA strand breaks at 5 uM after 24 hrs by comet assay in presence of […]; format: functional, cell-based; method in brief: as §2
HL-60 [14] = assay: Induction of lipid peroxidation in human HL60 cells assessed as increase in TBARS formation at 5 uM after 24 hrs; format: functional, cell-based; method in brief: as §3
HCT-8 [15] = assay: Genotoxicity in human HCT8 cells assessed as DNA strand breaks at 5 uM after 24 hrs by comet assay; format: functional, cell-based; method in brief: as §2
HCT-8 [16] = assay: Induction of lipid peroxidation in human HCT8 cells assessed as increase in TBARS formation at 5 uM after 24 hrs in presence of […]; format: functional, cell-based; method in brief: as §3
MDA-MB-435 [17] = assay: Induction of apoptosis in human MDA-MB-435 cells assessed as cell viability at 5 uM after 24 hrs by trypan blue exclusion assay; format: functional, cell-based; method in brief: as §1
SF-295 [18] = assay: Cytotoxicity against human SF295 cells after 72 hrs by MTT assay; format: functional, cell-based; settings: SF-295, 72 h
HCT-8 [19] = assay: Cytotoxicity against human HCT8 cells after 72 hrs by MTT assay; format: functional, cell-based; settings: HCT-8, 72 h
HCT-8 [20] = assay: Induction of lipid peroxidation in human HCT8 cells assessed as increase in TBARS formation at 5 uM after 24 hrs; format: functional, cell-based; method in brief: as §3
MDA-MB-435 [21] = assay: Genotoxicity in human MDA-MB-435 cells assessed as DNA strand breaks at 5 uM after 24 hrs by comet assay; format: functional, cell-based; method in brief: as §2
MDA-MB-435 [22] = assay: Genotoxicity in human MDA-MB-435 cells assessed as DNA strand breaks at 5 uM after 24 hrs by comet assay in presence of […]; format: functional, cell-based; method in brief: as §2
MDA-MB-435 [23] = assay: Cytotoxicity against human MDA-MB-435 cells after 72 hrs by MTT assay; format: functional, cell-based; settings: MDA-MB-435, 72 h
HL-60 [24] = assay: Cytotoxicity against human HL60 cells after 72 hrs by MTT assay; format: functional, cell-based; settings: HL-60, 72 h
SF-295 [25] = assay: Induction of lipid peroxidation in human SF295 cells assessed as increase in TBARS formation at 5 uM after 24 hrs; format: functional, cell-based; method in brief: as §3
HL-60 [26] = assay: Genotoxicity in human HL60 cells assessed as DNA strand breaks at 5 uM after 24 hrs by comet assay in presence of […]; format: functional, cell-based; method in brief: as §2
HL-60 [27] = assay: Induction of apoptosis in human HL60 cells assessed as cell viability at 5 uM after 24 hrs by trypan blue exclusion assay; format: functional, cell-based; method in brief: as §1
MDA-MB-435 [28] = assay: Induction of lipid peroxidation in human MDA-MB-435 cells assessed as increase in TBARS formation at 5 uM after 24 hrs in presence of […]; format: functional, cell-based; method in brief: as §3
HL-60 [29] = assay: DNA damage index, DNA damage in human HL60 cells to DNA damage in human HL60 cells with FPG/ENDO3 DNA repair enzymes in presence of […]; format: functional
Method in brief: (§4)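 Cells treated 12 h, then alkaline comet slides washed in enzyme buffer (40 mM HEPES, 100 mM KCl, 0.5 mM Na2EDTA, 0.2 mg/mL BSA, pH 8.0). Slides then incubated with FPG (30 min, 37 °C) or ENDOIII (45 min, 37 °C). Enzyme-sensitive sites = total breaks minus buffer-only breaks. 100 cells scored per group. NAC pretreatment 5 mM. Mean ± S.E.M. of three experiments.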

SF-295 [30] = assay: DNA damage index, DNA damage in human SF295 cells to DNA damage in human HL60 cells with FPG/ENDO3 DNA repair enzymes in presence of […]; format: functional; method in brief: as §4
SF-295 [31] = assay: DNA damage index, DNA damage in human SF295 cells to DNA damage in human HL60 cells with FPG/ENDO3 DNA repair enzymes; format: functional; method in brief: as §4
HCT-8 [32] = assay: DNA damage index, DNA damage in human HCT8 cells to DNA damage in human HL60 cells with FPG/ENDO3 DNA repair enzymes; format: functional; method in brief: as §4
HCT-8 [33] = assay: DNA damage index, DNA damage in human HCT8 cells to DNA damage in human HL60 cells with FPG/ENDO3 DNA repair enzymes in presence of […]; format: functional; method in brief: as §4
MDA-MB-435 [34] = assay: DNA damage index, DNA damage in human MDA-MB-435 cells to DNA damage in human HL60 cells with FPG/ENDO3 DNA repair enzymes in presence of […]; format: functional; method in brief: as §4
MDA-MB-435 [35] = assay: DNA damage index, DNA damage in human MDA-MB-435 cells to DNA damage in human HL60 cells with FPG/ENDO3 DNA repair enzymes; format: functional; method in brief: as §4
HL-60 [36] = assay: DNA damage index, DNA damage in human HL60 cells to DNA damage in human HL60 cells with FPG/ENDO3 DNA repair enzymes; format: functional; method in brief: as §4

CC1(C)OC2=C(C(=O)C(=O)c3ccccc32)[C@H](n2cc(-c3ccc(F)cc3)nn2)[C@H]1Br
Activity (HCT-8 [1]): inactive
Activity (HL-60 [2]): Active
Activity (HCT-8 [3]): Active
Activity (SF-295 [4]): inactive
Activity (HL-60 [5]): inactive
Activity (MDA-MB-435 [6]): Active
pIC50 (PBMC): 5.47
Activity (SF-295 [7]): inactive
Activity (MDA-MB-435 [8]): inactive
Activity (SF-295 [9]): Active
Activity (SF-295 [10]): inactive
Activity (SF-295 [11]): Active
Activity (HL-60 [12]): inactive
Activity (HCT-8 [13]): inactive
Activity (HL-60 [14]): Active
Activity (HCT-8 [15]): Active
Activity (HCT-8 [16]): inactive
Activity (MDA-MB-435 [17]): Active
pIC50 (SF-295 [18]): 5.75
pIC50 (HCT-8 [19]): 5.65
Activity (HCT-8 [20]): Active
Activity (MDA-MB-435 [21]): Active
Activity (MDA-MB-435 [22]): inactive
pIC50 (MDA-MB-435 [23]): 5.92
pIC50 (HL-60 [24]): 5.92
Activity (SF-295 [25]): Active
Activity (HL-60 [26]): inactive
Activity (HL-60 [27]): Active
Activity (MDA-MB-435 [28]): inactive

CC1(C)CC2=C(O1)c1ccccc1C(=O)C2=O [NOR-BETA-LAPACHONE]
Ratio (HL-60 [29]): 12.36
Ratio (SF-295 [30]): 9.18
Activity (HL-60 [5]): inactive
Activity (MDA-MB-435 [6]): Active
pIC50 (PBMC): < 4.66
Activity (SF-295 [7]): inactive
Activity (HL-60 [14]): Active
Ratio (SF-295 [31]): 63.81
Activity (HCT-8 [16]): inactive
Activity (HCT-8 [20]): Active
Ratio (HCT-8 [32]): 63.25
Ratio (HCT-8 [33]): 10.48
Ratio (MDA-MB-435 [34]): 7.49
Ratio (MDA-MB-435 [35]): 78.52
Ratio (HL-60 [36]): 67.19
Activity (SF-295 [25]): Active
Activity (MDA-MB-435 [28]): inactive

CC1(C)OC2=C(C(=O)C(=O)c3ccccc32)[C@H](n2cc(-c3ccccc3)nn2)[C@H]1Br
Activity (HCT-8 [1]): inactive
Activity (HL-60 [2]): Active
Activity (HCT-8 [3]): Active
Activity (SF-295 [4]): inactive
Activity (HL-60 [5]): inactive
Activity (MDA-MB-435 [6]): Active
Activity (SF-295 [7]): inactive
Activity (MDA-MB-435 [8]): inactive
Activity (SF-295 [9]): Active
Activity (SF-295 [10]): inactive
Activity (SF-295 [11]): Active
Activity (HL-60 [12]): inactive
Activity (HCT-8 [13]): inactive
Activity (HL-60 [14]): Active
Activity (HCT-8 [15]): Active
Activity (HCT-8 [16]): inactive
Activity (MDA-MB-435 [17]): Active
pIC50 (SF-295 [18]): 5.81
pIC50 (HCT-8 [19]): 5.86
Activity (HCT-8 [20]): Active
Activity (MDA-MB-435 [21]): Active
Activity (MDA-MB-435 [22]): inactive
pIC50 (MDA-MB-435 [23]): 5.91
pIC50 (HL-60 [24]): 6.00
Activity (SF-295 [25]): Active
Activity (HL-60 [26]): inactive
Activity (HL-60 [27]): Active
Activity (MDA-MB-435 [28]): inactive

CC1(C)CCC2=C(O1)c1ccccc1C(=O)C2=O [LAPACHONE]
Ratio (HL-60 [29]): 8.33
Ratio (SF-295 [30]): 8.72
Activity (HL-60 [5]): inactive
Activity (MDA-MB-435 [6]): Active
pIC50 (PBMC): < 4.69
Activity (SF-295 [7]): inactive
Activity (HL-60 [14]): Active
Ratio (SF-295 [31]): 58.75
Activity (HCT-8 [16]): inactive
Activity (HCT-8 [20]): Active
Ratio (HCT-8 [32]): 72.41
Ratio (HCT-8 [33]): 11.41
Ratio (MDA-MB-435 [34]): 5.16
Ratio (MDA-MB-435 [35]): 83.17
Ratio (HL-60 [36]): 61.36
Activity (SF-295 [25]): Active
Activity (MDA-MB-435 [28]): inactive
